Screening data: PubChem BioAssay, Johns Hopkins Ion Channel Center
Sampled rows, rich in hits. Any-hit rate of the full collection: about 3.7%.
KCNQ1 block: blocks the human KCNQ1 potassium channel; CHO-K1 KCNQ1, FluxOR thallium flux fluorescence; stronger effect = higher value; B-score at 10 µM; 310,000 compounds, 1.3% hits;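 active means compounds whose thallium flux B-score, printed positive for inhibition, exceeds three library SD while starting fluorescence stays within three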;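 further: channel opened by potassium depolarization with thallium stimulus after 20 min compound exposure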
hERG rescue: hERG (human) protection from proarrhythmic block. Q12809. CHO-hERG, FluxOR thallium flux, dofetilide IC70 present. activation (rescue from dofetilide block), less the hit threshold, % at 10 µM. 310,000 compounds, 0.51% hits;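 active means activation above the mean of controls blocked by dofetilide plus 5 SD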;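 further: thallium influx through hERG after potassium depolarization seen as dye fluorescence rise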
KCNK3 block: human KCNK3 channel inhibition, primary screen; 340,000 compounds, 0.84% hits; B-score at 10 µM; CHO-KCNK3 thallium flux, FluxOR fluorescence; stronger effect = lower value; AID 602410; O14649;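 active means B-score under library mean minus 4 SD, starting fluorescence ratio at most library mean plus 5 SD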;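 further: more negative B-score means stronger inhibition of thallium flux through KCNK3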
KCNK9 block: human KCNK9 channel inhibition; B-score at 10 µM; HEK293 KCNK9, FluxOR thallium flux fluorescence; stronger effect = lower value; 310,000 compounds, 1.2% hits; Q9NPC2;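 active means ratio B-score over 3 SD below the library mean, with starting fluorescence within 5 SD of its mean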;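 further: negative B-score means less thallium flux so channel inhibition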
Kir21 inh: blocks the mouse Kir2.1 inward-rectifier potassium channel. P35561. HEK293-Kir2.1, FluxOR thallium flux fluorescence; stronger effect = lower value. B-score at 10 µM. 310,000 compounds, 0.85% hits. AID 1672;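 active means fluorescence ratio B-score at or below minus 3 SD of library scores, with starting-brightness B-score within 2 SD, cut at about -4.2 in these data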;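 further: channel flux triggered by added potassium and thallium sulfate stimulus; B-score of peak minus minimum fluorescence over baseline after thallium stimulus; more negative B-score means stronger Kir2.1 block with less thallium influx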
Target sequence (P35561 whole entry, looked up): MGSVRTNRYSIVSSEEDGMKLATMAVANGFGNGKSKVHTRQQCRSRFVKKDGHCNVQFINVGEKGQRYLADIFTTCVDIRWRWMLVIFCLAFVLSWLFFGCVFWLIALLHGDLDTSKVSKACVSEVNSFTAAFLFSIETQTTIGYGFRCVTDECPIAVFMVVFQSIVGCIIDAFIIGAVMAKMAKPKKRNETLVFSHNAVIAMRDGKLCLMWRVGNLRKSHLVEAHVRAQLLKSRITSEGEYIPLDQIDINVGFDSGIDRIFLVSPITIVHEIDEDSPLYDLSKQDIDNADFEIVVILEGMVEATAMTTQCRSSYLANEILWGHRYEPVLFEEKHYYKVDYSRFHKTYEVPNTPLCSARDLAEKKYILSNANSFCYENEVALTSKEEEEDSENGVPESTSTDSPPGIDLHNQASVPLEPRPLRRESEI
KCNQ1 act: human KCNQ1 channel potentiation or activation; CHO-K1 KCNQ1, thallium flux FluxOR fluorescence; stronger effect = higher value; 310,000 compounds, 0.35% hits; P51787; B-score at 10 µM;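 active means fluorescence ratio B-score, a plate-corrected score, at least three library SD, with initial intensity B-score within 5 SD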
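Assay system: CHO-K1 cells stably expressing KCNQ1. Medium: assay buffer for compound exposure, DMSO matched across wells. Timing: 37 °C overnight plating, 90-min dark dye load, 20-min compound pretreatment. Signal: kinetic FluxOR fluorescence, 10 s baseline plus 110 s post-stimulus.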
KCNK3 confirm: human KCNK3 channel inhibition, confirmation assay; CHO-KCNK3 thallium flux, FluxOR fluorescence; 0% buffer, 100% carvedilol maximal block; 2,400 compounds, 99% hits; shares compounds with KCNK3 block; ratio percent of control, % at 10 µM;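 active means ratio percent of control, averaged over triplicates, above buffer control mean plus 5 SD, cut at about 64% in these data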;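 further: ratio is the fluorescence rise from min to max over baseline after thallium stimulus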
KCNK3 noninduced: activity in cells without induced KCNK3 expression; AID 651747; 2,400 compounds, 40% hits; thallium flux ratio (lower = more inhibition) at 10 µM; non-induced KCNK3 parental cells, FluxOR thallium flux; stronger effect = lower value; shares compounds with KCNK3 block;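 active means thallium flux ratio, averaged over three wells, more than 5 SD below the buffer control mean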;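 further: host cells are CHO cells without KCNK3 induction; ratio is peak minus trough fluorescence over baseline then normalized to buffer controls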
The depositor's hits bear a star.

For CC[n+]1c(/C=C/c2ccc(OC)c(OC)c2)ccc2ccccc21 the results were KCNQ1 block inactive, hERG rescue -7.2, KCNK3 block inactive, KCNK9 block inactive, Kir21 inh 0 and KCNQ1 act inactive.
Screening CCOc1ccc(OCCCCn2ccnc2)cc1 returned KCNQ1 block inactive, hERG rescue -8.5, KCNK3 block inactive, KCNK9 block inactive, Kir21 inh 0.35 and KCNQ1 act inactive.
Screening C=CCn1c(SCC(=O)Nc2cccc(S(N)(=O)=O)c2)nnc1C1CCCCC1 returned KCNK3 block inactive.
O=Cc1ccc(OCC(=O)Nc2ccccc2C(F)(F)F)cc1 was read as KCNQ1 block inactive, hERG rescue -4.9, KCNK3 block inactive, KCNK9 block inactive, Kir21 inh 0.49 and KCNQ1 act inactive.
For Cc1ccccc1CN(C)Cc1cc(=O)oc2c(C)c(C)ccc12 the results were KCNQ1 block 9*, hERG rescue -20.8, KCNK3 block -10.6*, KCNK9 block inactive, Kir21 inh -2.13, KCNQ1 act inactive, KCNK3 confirm 118.3* and KCNK3 noninduced 0.135*.
`O=c1c2cn[nH]c2nc(SCc2c(F)cccc2F)n1-c1ccc(Cl)cc1` gave KCNQ1 block inactive, hERG rescue -21.9, KCNK3 block -9.33*, KCNK9 block inactive, Kir21 inh -0.39, KCNQ1 act inactive, KCNK3 confirm 129.0* and KCNK3 noninduced 0.149*.
O=C(NCCc1nnc2ccc(NCc3ccccc3Cl)nn12)c1ccccc1 was read as KCNQ1 block inactive, hERG rescue -12.0, KCNK3 block inactive, KCNK9 block inactive, Kir21 inh 0.1 and KCNQ1 act inactive.
Screening O=C(CCN1CCc2ccccc21)c1ccc2c(c1)OCCO2 returned KCNQ1 block inactive, hERG rescue -8.3, KCNK3 block inactive, KCNK9 block inactive, Kir21 inh 0.86 and KCNQ1 act inactive.
CCCOc1ccc(C2NC(=S)NC(C)=C2C(=O)c2ccccc2)cc1OC (stereo unspecified) was read as KCNQ1 block inactive, hERG rescue -10.6, KCNK3 block -9.81*, KCNK9 block inactive, Kir21 inh -0.05, KCNQ1 act inactive, KCNK3 confirm 97.0* and KCNK3 noninduced inactive.
O=C(CC(=O)c1ccccc1)Nc1cc(C(F)(F)F)ccc1Cl was read as KCNQ1 block inactive, hERG rescue -5.6, KCNK3 block inactive, KCNK9 block inactive, Kir21 inh 0.38 and KCNQ1 act inactive.
Cc1ccc(C(=O)Nc2cccc(-c3nc4ncccc4o3)c2)cc1 was read as KCNQ1 block inactive, hERG rescue -18.4, KCNK3 block -10.2*, KCNK9 block inactive, Kir21 inh -0.29, KCNQ1 act inactive, KCNK3 confirm 90.0* and KCNK3 noninduced inactive.
`CC(OC(=O)C1CC1)C(=O)Nc1cc(C(F)(F)F)ccc1Cl` (stereo unspecified) gave KCNQ1 block inactive, hERG rescue -6.7, KCNK3 block -9.92*, KCNK9 block inactive, Kir21 inh -0.9, KCNQ1 act inactive, KCNK3 confirm 77.0* and KCNK3 noninduced 0.152*.
`Cc1cccc(OCC(=O)Nc2ccccc2N2CCCC2)c1C` gave KCNQ1 block inactive, hERG rescue -16.3, KCNK3 block -9.8*, KCNK9 block inactive, Kir21 inh 0.56, KCNQ1 act inactive, KCNK3 confirm 118.3* and KCNK3 noninduced 0.142*.
CCCOc1cc(C)c(Cl)cc1S(=O)(=O)N(CC)CC was read as KCNQ1 block inactive, hERG rescue -0.4, KCNK3 block -11.2*, KCNK9 block inactive, Kir21 inh -3.33, KCNQ1 act inactive, KCNK3 confirm 99.3* and KCNK3 noninduced inactive.
Cc1ccccc1OCc1nc(-c2ccc(Br)o2)no1 was read as KCNQ1 block inactive, hERG rescue -1.7, KCNK3 block -11.9*, KCNK9 block inactive, Kir21 inh -1.25, KCNQ1 act inactive, KCNK3 confirm 97.7* and KCNK3 noninduced inactive.
Screening COc1ccc(C(=O)N/C(=C\c2cn(S(=O)(=O)N(C)C)c3ccccc23)C(=O)NCCN2CCOCC2)cc1 returned KCNQ1 block inactive, hERG rescue -9.9, KCNK3 block inactive, KCNK9 block inactive, Kir21 inh -0.11 and KCNQ1 act inactive.
C/C=C/C=N/Nc1nc(-c2ccc([N+](=O)[O-])cc2)cs1 was read as KCNQ1 block inactive, hERG rescue -6.6, KCNK3 block inactive, KCNK9 block inactive, Kir21 inh 1.09 and KCNQ1 act inactive.
CCOc1ccc(OCC)c(S(=O)(=O)n2cnc(C)c2)c1 was read as KCNQ1 block inactive, hERG rescue -9.4, KCNK3 block -8.85*, KCNK9 block inactive, Kir21 inh -0.78, KCNQ1 act inactive, KCNK3 confirm 82.0* and KCNK3 noninduced inactive.
For C[C@H]1CN([C@@H](C)CO)C(=O)c2cccc(NS(=O)(=O)c3cn(C)cn3)c2O[C@H]1CN(C)S(C)(=O)=O the results were KCNK3 block inactive.
For CCOC(=O)Cc1csc(SCC(=O)Nc2cc(C)ccc2OC)n1 the results were KCNQ1 block inactive, hERG rescue -8.4, KCNK3 block inactive, KCNK9 block inactive, Kir21 inh -2.91 and KCNQ1 act inactive.
`Cc1nn(-c2ccccc2)c(C)c1/C=N/NC(=O)c1cc(C(C)(C)C)[nH]n1` gave KCNQ1 block inactive, hERG rescue -12.6, KCNK3 block inactive, KCNK9 block inactive, Kir21 inh 0.59 and KCNQ1 act inactive.
CCOC(=O)CSc1nc(=O)n2ccccc2n1 was read as KCNQ1 block inactive, hERG rescue -10.3, KCNK3 block inactive, KCNK9 block inactive, Kir21 inh -0.58 and KCNQ1 act inactive.
Screening CC1(C)CC(=O)C2=C(C1)c1c(ccc3ccccc13)NC2c1ccc(Br)o1 (stereo unspecified) returned KCNQ1 block inactive, hERG rescue -12.3, KCNK3 block -10.4*, KCNK9 block inactive, Kir21 inh -0.72, KCNQ1 act inactive, KCNK3 confirm 113.3* and KCNK3 noninduced inactive.
Screening CCCSc1nc(NCc2ccco2)c2c3c(sc2n1)COC(C)(C)C3 returned KCNQ1 block 6*, hERG rescue -11.5, KCNK3 block -9.56*, KCNK9 block inactive, Kir21 inh 0.41, KCNQ1 act inactive, KCNK3 confirm 108.0* and KCNK3 noninduced inactive.
O=C(NC1CCN(S(=O)(=O)c2cccc(F)c2)CC1)c1cccc(F)c1 was read as KCNQ1 block inactive, hERG rescue -9.2, KCNK3 block inactive, KCNK9 block inactive, Kir21 inh -0.36 and KCNQ1 act inactive.
